The text below walks through data of ChEMBL document CHEMBL4052723, “A novel inhibitor of farnesyltransferase with a zinc site recognition moiety and a farnesyl group” (Bioorg Med Chem Lett, 2017).

Activity calls are given as the source filed them. No cut-off for these calls is given here.

Assay [1] in a line: Inhibition of human protein farnesyltransferase using dansyl peptide containing CAAX as substrate in presence of farnesyl pyrophosphate after 15 mins by fluorescence assay.
Assay [2] has as its system ASPC1. In words: Antiproliferative activity against human AsPC1 cells expressing K-Ras mutant at 0.5 to 10 uM after 2 days by trypan blue staining based assay. Type of assay: functional, cell-based. A digest of the protocol: (§1)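 Cells (AsPC-1, K-Ras mutant; or BxPC-3) were seeded at 1.0 × 10^4 per well and grown 1 d at 37 °C. The disulfide prodrug form was then added, and cells were incubated 2 days. At 0, 1 and 2 days after addition, cells were detached and stained with 0.4% trypan blue. Unstained (living) cells were counted.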

The subject of assay [3] is ASPC1. In words: Antiproliferative activity against human AsPC1 cells expressing K-Ras mutant at 10 uM after 1 day in presence of DTT by trypan blue staining based assay. It counts as functional, cell-based.
The next assay has as its system BXPC-3. In words: Antiproliferative activity against human BxPC3 cells at 0.5 to 10 uM after 2 days by trypan blue staining based assay. It counts as functional, cell-based. Summed up: as §1
The species entered for assay [4] is Homo sapiens. Description: Inhibition of human protein farnesyltransferase assessed as enzyme activity in presence of Zn2+ ions (reference value: 49%). More on the design: scale not given: the % may be the effect or the level left.
The species named for assay [5] is Homo sapiens. In words: Inhibition of human protein farnesyltransferase assessed as enzyme activity in presence of Ca2+ ions (reference value: 49%). More on the design: scale not given: the % may be the effect or the level left.
The species entered for assay [6] is Homo sapiens. In words: Inhibition of human protein farnesyltransferase assessed as enzyme activity in presence of Co2+ ions (reference value: 49%). Also noted: scale not given: the % may be the effect or the level left.
Assay [7] is filed under the species Homo sapiens. In words: Inhibition of human protein farnesyltransferase assessed as enzyme activity in presence of Cu2+ ions (reference value: 49%). Also noted: scale not given: the % may be the effect or the level left.
The species named for assay [8] is Homo sapiens. In words: Inhibition of human protein farnesyltransferase assessed as enzyme activity in presence of Fe2+ ions (reference value: 49%). Also noted: scale not given: the % may be the effect or the level left.
The species named for assay [9] is Homo sapiens. In words: Inhibition of human protein farnesyltransferase assessed as enzyme activity in presence of Ni2+ ions (reference value: 49%). More on the design: scale not given: the % may be the effect or the level left.
Assay [10] relates to ASPC1. Description: Antiproliferative activity against human AsPC1 cells expressing K-Ras mutant after 2 days by trypan blue staining based assay. Type of assay: functional, cell-based. Summed up: as §1

What is called IC50 is the midpoint of a concentration-inhibition curve.

`CC(C)=CCC/C(C)=C/CC/C(C)=C/COC(=O)Nc1cc(CNCCS)nc(CNCCS)c1`: in assay [1], the IC50 is 900 nM. Moreover, the outcome in the assay with ASPC1 [2], in the assay with ASPC1 [3] and in the assay with BXPC-3 was Active.

As for `SCCNCc1cc(-c2cccc3ccccc23)cc(CNCCS)n1`, the Activity in the assay listed under Homo sapiens [4] came to 100%; in the assay listed under Homo sapiens [5], 48%; in the assay filed under Homo sapiens [6], 66%; in the assay listed under Homo sapiens [7] it was 47%; in the assay listed under Homo sapiens [8], 38%; in the assay listed under Homo sapiens [9] it was 67%.

On to `CCCCCCCCCCCCOC(=O)Nc1cc(CNCCS)nc(CNCCS)c1`, for which the Activity result with ASPC1 [10] is “Dose-dependent effect”. Moreover, the IC50 in [1] is 2000 nM. Besides, in the assay with ASPC1 [3], the outcome was Active.
